Each structure is given as a SMILES string. In brackets after ≈: the same amount, converted by molar mass. Where only a bound is given, the exact number is not on record here.

By clearance is commonly meant the volume of plasma or blood freed of the substance per unit of time. A high value points to efficient removal. What is called MIC is the least concentration at which growth counts as inhibited. By half-life is commonly meant the time in which the quantity being followed falls by half. A lower half-life goes with rapid decline. Broadly, the bioavailability is the share of a dose that reaches the circulation, judged against a reference dose that is usually intravenous. Read a high bioavailability as good availability. Broadly, the Cmax is the maximum level reached in the sampled fluid or tissue.

A short description of series [1]: Total body clearance was determined. Type of series: ADME, organism-based. Particulars: in vivo. Summed up: (§1)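 Mice dosed iv at 5 mg/kg or orally at 20 mg/kg, n = 3; drug concentrations measured in plasma/serum over time to derive half-life, Cmax, total body clearance, steady-state volume and oral bioavailability.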
In another series the test system is Nakaseomyces glabratus. Briefly: Minimum inhibitory concentration (MIC) to Candida glabrata after 48 hours. Format: functional. Summed up:
(§2)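 Antifungal susceptibility read visually; MIC taken as lowest drug concentration giving 90–100% inhibition of visible growth relative to drug-free controls, read over 48 h, or after 24 h where footnoted. Organisms: C. parapsilosis, C. albicans, Cryptococcus neoformans, C. glabrata, Aspergillus fumigatus, Aspergillus flavus.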

Series [2] can be described thus: Volume of steady state concentration was determined. Format: ADME, organism-based. Particulars: in vivo; read-out: Vss. Summed up:
as §1

Another series relates to Candida albicans. Briefly: Minimum inhibitory concentration (MIC) to Candida albicans after 48 hr. Type of series: functional. Summed up: as §2
In the next series the test system is Candida parapsilosis. Briefly: Minimum inhibitory concentration (MIC) to Candida parapsilosis after 48 hr. Type of series: functional. Summed up: as §2
The test system of a further series is Aspergillus fumigatus. Briefly: Minimum inhibitory concentration (MIC) to Aspergillus fumigatus after 48 hr. Type of series: functional. Summed up: as §2
The nature of series [3]: Half life period was measured upon intravenous administration (5 mg/kg). Type of series: ADME, organism-based. Particulars: in vivo. Summed up:
as §1

Another series relates to Cryptococcus neoformans. Briefly: Minimum inhibitory concentration against Cryptococcus neoformans after 48 hours. Format: functional. Summed up:
as §2

A further series relates to Aspergillus flavus. Briefly: Minimum inhibitory concentration (MIC) against Aspergillus flavus after 24 hours. Type of series: functional. Summed up: as §2
The nature of series [4]: Oral bioavailability. Format: ADME, organism-based. Particulars: eutheria, in vivo. Summed up:
as §1

Series [5] in a line: Maximum plasma concentration was determined. Format: ADME, organism-based. Summed up: as §1
Series [6] is described as follows: Half life period was measured upon oral administration (20 mg/kg). Format: ADME, organism-based. The conditions noted are these: in vivo. Summed up:
as §1

Setting [7] is: Nakaseomyces glabratus, 48 h, read-out: MIC.
Setting [8] is: Lodderomyces parapsilosis, 48 h, read-out: MIC.
Where [9] appears, read: Aspergillus fumigatus, 48 h, read-out: MIC.
The mark [10] stands for this setting: Aspergillus flavus, 24 h, read-out: MIC.

As for `C=C(Cl)CN1C[C@H](OCC23C[C@@H]4[C@H](C)CC[C@H]4C4(C=O)CC2C=C(C(C)C)[C@@]34C(=O)O)O[C@H](C)C1`, the clearance in series [1] came to 13 mL/min/kg. For the same compound, the minimal inhibitory concentration (MIC) in the series on Nakaseomyces glabratus (setting [7]) was 0.125 µg/mL (≈ 0.247 µM); in the series on Candida albicans, less than 0.06 µg/mL; in the series with Candida parapsilosis (setting [8]), 8 µg/mL (≈ 15.8 µM); in the series on Aspergillus fumigatus (setting [9]) it was greater than 128 µg/mL; in the series with Cryptococcus neoformans it was greater than 128 µg/mL; in the series with Aspergillus flavus (setting [10]), 4 µg/mL (≈ 7.9 µM). Also, in [2], the Vd is 0.49 L/kg. The compound further gave a half-life in series [3] of 0.44 h.
As to `C=C(Cl)CN1C[C@H](OCC23C[C@@H]4[C@H](C)CC[C@H]4C4(C=O)CC2C=C(C(C)C)[C@@]34C(=O)O)OC[C@H]1C`, the clearance in series [1] amounted to 95 mL/min/kg. The MIC with Nakaseomyces glabratus was 0.125 µg/mL (≈ 0.247 µM); in the series on Nakaseomyces glabratus (setting [7]), 0.125 µg/mL (≈ 0.247 µM); with Candida albicans, less than 0.06 µg/mL; in the series with Candida parapsilosis, 1 µg/mL (≈ 1.98 µM); in the series with Candida parapsilosis (setting [8]), 1 µg/mL (≈ 1.98 µM); against Aspergillus fumigatus, 32 µg/mL (≈ 63.2 µM). The MIC in the series with Aspergillus fumigatus (setting [9]) is 32 µg/mL (≈ 63.2 µM); against Cryptococcus neoformans it was less than 0.06 µg/mL; in the series on Aspergillus flavus, 0.5 µg/mL (≈ 0.988 µM); in the series on Aspergillus flavus (setting [10]) it was 0.5 µg/mL (≈ 0.988 µM). Further, the bioavailability in [4] came out at 100%. Moreover, the Vd in series [2] is 7.1 L/kg. In addition, the half-life in series [3] was 1.8 h; in [6], 2.1 h. The compound further displayed a Cmax in series [5] of 5950 ng/mL.
With `C=C(Cl)CN1C[C@H](OCC23C[C@@H]4[C@H](C)CC[C@H]4C4(C=O)CC2C=C(C(C)C)[C@@]34C(=O)O)OC[C@H]1C(C)C`, the clearance in [1] turned out to be 20 mL/min/kg. In addition, the minimal inhibitory concentration (MIC) in the series on Nakaseomyces glabratus (setting [7]) is less than 0.06 µg/mL; against Candida albicans it was less than 0.06 µg/mL; in the series on Candida parapsilosis (setting [8]), 2 µg/mL (≈ 3.74 µM); in the series on Aspergillus fumigatus (setting [9]) it was 32 µg/mL (≈ 59.9 µM); against Cryptococcus neoformans it was less than 0.06 µg/mL; in the series with Aspergillus flavus (setting [10]) it was 2 µg/mL (≈ 3.74 µM). In series [4], this compound yielded a bioavailability of 83%. For the same compound, the Vd in [2] amounted to 1.6 L/kg. The values for the half-life in series [3] and in [6] were 1.6 h and 3.1 h, respectively. In series [5], this compound displayed a Cmax of 3880 ng/mL.

For the origin of these results see ChEMBL document CHEMBL1136700, “Identification of a broad-spectrum azasordarin with improved pharmacokinetic properties” (Bioorg Med Chem Lett, 2003).
